This is an account of results in ChEMBL document CHEMBL1914308, “N-fused imidazoles as novel anticancer agents that inhibit catalytic activity of topoisomerase IIα and induce apoptosis in G1/S phase” (J Med Chem, 2011).

Active and inactive are the calls of the source. No cut-off for these calls is given here.

Data set [1] concerns the target T1, DNA topoisomerase 2-alpha (Homo sapiens, UniProt P11388). In words: Inhibition of human topoisomerase 2 alpha-mediated decatenation of kDNA at 100 uM by agarose gel electrophoresis. Summed up: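 150 ng kDNA with 2–4 units purified human topo II and 100 μM compound in DMSO, buffer 0.5 M Tris-HCl pH 8, NaCl, MgCl2, DTT, BSA with ATP (stock buffer concentrations), 20 μL, 37 °C 30 min. Stopped with SDS, proteinase K 37 °C 15 min; 1% agarose in TAE with 0.5 μg/mL EtBr; bands quantified by densitometry; etoposide 100 μM as reference.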

Data set [2] deals with T1, DNA topoisomerase 2-alpha. In words: Inhibition of human topoisomerase 2 alpha-mediated relaxation of pRYG plasmid DNA at 100 uM by agarose gel electrophoresis. Summed up: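 250 ng supercoiled pRYG plasmid, 2–4 units hTopoIIα, 100 μM compound, ATP-containing Tris pH 8 buffer, 20 μL, 37 °C 30 min; SDS/proteinase K stop; 1% agarose in TAE without EtBr, post-stained 0.5 μg/mL EtBr; products quantified densitometrically.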

Data set [3] concerns the target T1, DNA topoisomerase 2-alpha. In words: Inhibition of etoposide poisoning activity against human recombinant DNA topoisomerase 2alpha assessed as enhancement of in relaxation of supercoiled plasmid pBR322 DNA at 200 uM after 30 mins by agarose gel electrophoresis.
Data set [4] deals with T1, DNA topoisomerase 2-alpha. As to the kind of experiment: Inhibition of etoposide poisoning activity against human recombinant DNA topoisomerase 2alpha assessed as enhancement of in relaxation of supercoiled plasmid pBR322 DNA at 100 uM after 30 mins by agarose gel electrophoresis.
Data set [5] in a line: Cytotoxicity activity against african green monkey Vero assessed as cell survival at 100 uM after 48 hrs by MTT assay. The class given is cell-based. The conditions noted are these: chlorocebus sabaeus, Vero cells; read-out: Activity. Summed up:
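MTT survival of HEK 293 and Vero cells after 48 h with compound at graded concentrations. DMEM, 10% FBS, 37 °C, 5% CO2; dilutions in DMEM from 100 mM DMSO stock, added at 60–70% confluence. Mean ± SD of three independent experiments.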
(Formazan colour is commonly taken as a measure of viable cells.)

The test system of data set [6] is HEK293. In words: Cytotoxicity against human HEK293 cells assessed as cell survival after 48 hrs by MTT assay. Type of data set: functional. The conditions noted are these: HEK293, 48 h, read-out: LC50 (the source's name). A digest of the protocol:
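HEK 293 cells were cultured in DMEM with 10% FBS and antibiotics at 37 °C in 5% CO₂. At 60–70% confluence they were treated for 48 h with various concentrations, diluted in DMEM from 100 mM DMSO stocks. Survival was read by MTT. LC₅₀ is the concentration killing 50% of cells. Data are mean ± SD of three independent experiments.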

Data set [7] in a line: Anticlonogenic activity against african green monkey Vero after 48 hrs by crystal violet staining. The conditions noted are these: chlorocebus sabaeus, Vero cells; read-out: LC50. The class given is ADME, cell-based. A digest of the protocol:
(§1)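 HEK 293 and Vero cells were grown in DMEM with 10% FBS and 1% penicillin/streptomycin at 37 °C in 5% CO₂. At 60–70% confluence they were exposed for 48 h to a range of concentrations, diluted in DMEM from 100 mM DMSO stocks. Colony survival is expressed as %. Values are mean ± SD of three independent experiments; LC₅₀ is the concentration killing half the cells.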

Data set [8] relates to HEK293. In words: Anticlonogenic activity against human HEK293 cells after 48 hrs by crystal violet staining. The conditions noted are these: HEK293, 48 h, read-out: LC50 (the source's name). The class given is functional. A digest of the protocol: as §1
Data set [9] concerns Vero. As to the kind of experiment: Anticlonogenic activity against african green monkey Vero cells assessed as inhibition of colony formation of cells at 20 to 100 uM after 48 hrs by crystal violet staining. The class given is cell-based. The conditions noted are these: chlorocebus sabaeus. A digest of the protocol: (§2)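 Clonogenic survival in HEK 293 and Vero cells, 48 h exposure at graded concentrations; % survival plotted; mean ± SD of three independent experiments. Cells grown in DMEM with 10% FBS and 1% antibiotic at 37 °C, 5% CO2; compound diluted from 100 mM DMSO stock into DMEM, added at 60–70% confluence.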

Data set [10] concerns HEK293. In words: Anticlonogenic activity against human HEK293 cells assessed as inhibition of colony formation of cells at 20 to 100 uM after 48 hrs by crystal violet staining. The class given is functional, cell-based. A digest of the protocol: as §2
Data set [11] has as its target T1, DNA topoisomerase 2-alpha. As to the kind of experiment: Inhibition of human topoisomerase 2 alpha-mediated unwinding of supercoiled DNA assessed as DNA intercalation at 100 uM by agarose gel electrophoresis. A digest of the protocol: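 250 ng negatively supercoiled E. coli plasmid incubated 20 min at 37 °C with 1 μg/mL ethidium bromide (intercalator control), 100 μM etoposide or test compound; run on 1% agarose in TAE without EtBr, then post-stained with 0.5 μg/mL EtBr; mobility retardation scored.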

The test system of data set [12] is HEK293. As to the kind of experiment: Cytotoxicity against human HEK293 cells assessed as cell survival at 30 uM after 48 hrs by MTT assay. The class given is functional. The conditions noted are these: HEK293, 48 h, read-out: Activity.
For data set [13], the target named is T1, DNA topoisomerase 2-alpha. The conditions noted are these: HEK293, 100 uM.
Data set [14] deals with T1, DNA topoisomerase 2-alpha. The conditions noted are these: HEK293, 100 uM. This is another data set of the same source.

T1 sequence (P11388 whole entry): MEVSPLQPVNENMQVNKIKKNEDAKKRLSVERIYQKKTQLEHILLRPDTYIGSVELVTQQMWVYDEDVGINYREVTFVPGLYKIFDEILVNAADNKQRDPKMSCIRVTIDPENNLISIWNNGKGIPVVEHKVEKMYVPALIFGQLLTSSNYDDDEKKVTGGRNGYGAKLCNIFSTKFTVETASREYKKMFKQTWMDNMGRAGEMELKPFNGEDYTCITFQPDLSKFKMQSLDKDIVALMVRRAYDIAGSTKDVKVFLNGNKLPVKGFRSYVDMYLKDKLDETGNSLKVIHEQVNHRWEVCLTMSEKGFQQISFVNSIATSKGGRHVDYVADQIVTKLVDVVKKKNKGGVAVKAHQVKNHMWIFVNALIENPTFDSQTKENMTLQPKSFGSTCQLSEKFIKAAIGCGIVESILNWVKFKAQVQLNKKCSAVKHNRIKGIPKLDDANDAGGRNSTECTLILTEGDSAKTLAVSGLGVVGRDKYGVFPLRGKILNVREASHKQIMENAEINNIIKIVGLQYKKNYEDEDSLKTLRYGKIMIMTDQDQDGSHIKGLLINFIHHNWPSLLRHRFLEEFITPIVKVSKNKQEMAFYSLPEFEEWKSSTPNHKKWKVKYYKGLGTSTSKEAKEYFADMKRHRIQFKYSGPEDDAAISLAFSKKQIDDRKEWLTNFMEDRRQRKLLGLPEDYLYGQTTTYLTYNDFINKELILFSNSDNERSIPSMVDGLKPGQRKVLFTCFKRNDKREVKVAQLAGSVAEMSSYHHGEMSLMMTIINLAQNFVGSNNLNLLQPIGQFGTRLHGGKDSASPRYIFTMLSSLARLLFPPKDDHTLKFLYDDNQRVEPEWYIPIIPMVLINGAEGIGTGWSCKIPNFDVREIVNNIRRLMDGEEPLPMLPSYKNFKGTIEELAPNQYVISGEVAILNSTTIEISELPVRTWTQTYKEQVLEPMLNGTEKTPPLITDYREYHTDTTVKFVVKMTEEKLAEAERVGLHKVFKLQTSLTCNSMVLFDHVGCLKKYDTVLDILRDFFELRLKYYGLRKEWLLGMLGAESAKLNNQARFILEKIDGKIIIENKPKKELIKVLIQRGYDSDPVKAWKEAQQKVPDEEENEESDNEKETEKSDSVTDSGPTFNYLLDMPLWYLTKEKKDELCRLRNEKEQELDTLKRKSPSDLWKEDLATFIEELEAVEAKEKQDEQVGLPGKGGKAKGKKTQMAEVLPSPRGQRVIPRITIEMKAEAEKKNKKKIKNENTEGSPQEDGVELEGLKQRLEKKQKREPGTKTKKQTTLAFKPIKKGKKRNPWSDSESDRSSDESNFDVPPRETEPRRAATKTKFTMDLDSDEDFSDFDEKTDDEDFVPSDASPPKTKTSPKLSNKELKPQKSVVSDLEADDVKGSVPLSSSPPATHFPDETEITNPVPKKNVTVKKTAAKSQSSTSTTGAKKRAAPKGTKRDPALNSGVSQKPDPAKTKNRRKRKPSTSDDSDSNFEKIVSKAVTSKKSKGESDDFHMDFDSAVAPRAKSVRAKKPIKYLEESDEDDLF

For `CC(C)(C)Nc1cnc2cnccn12`, in data set [1], the inhibition entry is “inactive”.
Still for that read-out and setting: the value for `CCOC(=O)c1cnn2c(NC3CCCCC3)c(-c3ccc(Cl)cc3)[nH]c12` was “Active”.
For `Nc1c(-c2ccccn2)nc2ccc(Cl)cn12`, in data set [1], the inhibition entry was “inactive”.
Consider `Clc1ccc(-c2nc3cnccn3c2NC2CCCCC2)cc1`, for which, in [1], the inhibition entry was “inactive”.
On the same count and under the same terms, the value for `CCCc1nc2ccccn2c1NC(C)(C)C` was “inactive”; that for `CC(C)(C)Nc1c(-c2ccc(C(=O)O)cc2)nc2cnccn12` was “inactive”; that for `CC(C)(C)Nc1c(-c2ccccc2)nc2cnccn12` was “inactive”.
Still for that read-out and setting: the value for `COc1cccc(-c2nc3cnccn3c2NC(C)(C)C)c1` was “inactive”; that for `CC(C)(C)Nc1c(-c2ccc[nH]2)nc2ccccn12` was “inactive”.
Take `CC(C)(C)Nc1c(-c2ccc(Cl)cc2)nc2ccccn12`: the inhibition entry in data set [1] was “inactive”.
For `CC(C)(C)Nc1c(-c2ccc(Cl)cc2)nc2ccc(Cl)cn12`, the inhibition entry in data set [1] and in data set [2] was “Active” throughout.
Take `CCOC(=O)c1cnn2c(NC(C)(C)C)c(-c3ccc(Cl)cc3)[nH]c12`: the inhibition result in data set [3], in [4] and in data set [11] was “inactive” throughout. Also, the inhibition entry in [1] and in [2] was “Active” each time. In data set [5], the viability at 48 h, 100 µM was less than 50%. The CC50 in data set [6] and in data set [8] was 15 µM throughout. Further, the CC50 at 48 h in data set [7] was 22 µM. In addition, the “inhibition (INH)” value in data set [9] is “Dose-dependent effect”. Moreover, in data set [10], the inhibition result is “Dose-dependent effect”.
Take `Nc1c(-c2ccc(Cl)cc2)nc2ccccn12`: the inhibition entry in [1] and in data set [2] was “Active” each time.
With `CC(C)(C)Nc1cnc2ccccn12`, in [1], the inhibition entry was “inactive”.
Regarding `Nc1c(-c2ccc(Cl)cc2)nc2cnccn12`, the inhibition entry in data set [3], in data set [4] and in [11] was “inactive” each time. For the same molecule, the inhibition entry in data set [1] and in data set [2] was “Active” throughout. The viability at 48 h, 100 µM in [5] is less than 50%. Moreover, the CC50 in data set [6] stood at 17 µM; in data set [8], 16 µM. The CC50 at 48 h in data set [7] was found to be 28 µM. Also, the “inhibition (INH)” value in [9] was “Dose-dependent effect”. Moreover, the inhibition result in [10] is “Dose-dependent effect”.
On to `CN(C)c1ccc(-c2nc3ccccn3c2NC(C)(C)C)cc1`, for which the inhibition result in data set [1] was “Active”.
On the same count and under the same terms, the value for `CC(C)(C)Nc1c(-c2ccc(F)cc2)nc2ccc(Cl)cn12` was “Active”; that for `CC(C)(C)Nc1nc2ncccn2c1-c1ccc(C#N)cc1` was “inactive”.
With `CC(C)(C)Nc1c(-c2ccccn2)nc2ccccn12`, the inhibition result in [1] and in data set [2] was “Active” each time.
With `CC(C)(C)Nc1c(-c2ccc(Cl)cc2)nc2cnccn12`, the inhibition result in [3], in data set [4] and in [11] was “inactive” throughout. The inhibition result in [1] and in data set [2] was “Active” in each case. Besides, the viability at 48 h, 100 µM in data set [5] is less than 50%. Further, the CC50 came out at 10 µM in [6] and 20 µM in data set [8]. Also, in data set [7], the CC50 at 48 h turned out to be 25 µM. Besides, in [9], the “inhibition (INH)” value is on record as “Dose-dependent effect”. In addition, in [10], the inhibition result was “Dose-dependent effect”.
On to `CCOC(=O)c1cnn2c(N)c(-c3ccc(Cl)cc3)[nH]c12`, for which the inhibition result in [3], in data set [4] and in data set [11] was “inactive” each time. Further, the inhibition result in data set [1] and in [2] was “Active” each time. Besides, in [5], the viability at 48 h, 100 µM was less than 50%. The CC50 in data set [6] and in data set [8] was 25 µM throughout. In addition, the CC50 at 48 h in [7] came to 62 µM. Moreover, the “inhibition (INH)” value in [9] is on record as “Dose-dependent effect”. In data set [10], the inhibition entry is “Dose-dependent effect”.
For `Cc1ccn2c(NC(C)(C)C)c(-c3ccc(Cl)cc3)nc2c1`, the inhibition result in data set [1] was “inactive”.
On to `O=c1[nH]cc(F)c(=O)[nH]1` [FLUOROURACIL], for which the viability at 30 µM in data set [12] amounted to 50%.
As to `CC(C)(C)Nc1c(-c2ccc(Cl)cc2)nc2[nH]c3ccccc3n12`, in [1], the inhibition result was “Active”.
As to `CC(C)(C)Nc1c(-c2ccc(Cl)cc2)nc2ncccn12`, the inhibition entry in data set [1] is “Active”.
Turning to `CC(C)(C)Nc1c(-c2ccccc2Cl)nc2cnccn12`, the inhibition entry in data set [1] was “Active”.
In the case of `COc1ccc(-c2nc3cnccn3c2N)cc1`, the inhibition entry in data set [1] and in data set [2] was “Active” throughout.
`COc1cc([C@@H]2c3cc4c(cc3[C@@H](O[C@@H]3O[C@@H]5CO[C@@H](C)O[C@H]5[C@H](O)[C@H]3O)[C@H]3COC(=O)[C@H]23)OCO4)cc(OC)c1O` [ETOPOSIDE]: the inhibition entry in [3], in data set [11] and in [13] was “inactive” each time. Besides, the inhibition entry in data set [4] and in data set [14] was “Active” throughout. Moreover, the CC50 in data set [6] came out at 90 µM.
For the molecule `N#Cc1ccc(-c2nc3ccc(Br)cn3c2N)cc1`, in [1], the inhibition entry was “Active”.
On to `CC(C)(C)Nc1c(-c2cccc3ccccc23)nc2ccccn12`, for which the inhibition result in data set [1] was “Active”.
